# ChEMBL document CHEMBL4024792, “(N-Hydroxycarbonylbenylamino)quinolines as Selective Histone Deacetylase 6 Inhibitors Suppress Growth of Multiple Myeloma in Vitro and in Vivo” (J Med Chem, 2018)
# The source made the active and inactive calls. The rule behind the calls is not given here.
# Experiments:
# [1] = tested on: U-266; test: Cell cycle arrest in human U266 cells assessed as accumulation at sub-G1 phase at 5 uM after 24 hrs by propidium iodide staining based flow cytometry (reference value: 10.76%); type: functional
# [2] = tested on: U-266; test: Cell cycle arrest in human U266 cells assessed as accumulation at G0/G1 phase at 5 uM after 24 hrs by propidium iodide staining based flow cytometry (reference value: 40.29%); type: functional
# [3] = tested on: U-266; test: Cell cycle arrest in human U266 cells assessed as accumulation at G2/M phase at 5 uM after 24 hrs by propidium iodide staining based flow cytometry (reference value: 35.13%); type: functional
# [4] = tested on: NCI-H929; test: Cell cycle arrest in human NCI-H929 cells assessed as accumulation at G0/G1 phase at 5 uM after 24 hrs by propidium iodide staining based flow cytometry (reference value: 49.39%); type: functional
# [5] = tested on: NCI-H929; test: Cell cycle arrest in human NCI-H929 cells assessed as accumulation at G2/M phase at 5 uM after 24 hrs by propidium iodide staining based flow cytometry (reference value: 31.63%); type: functional
# [6] = tested on: RPMI-8226; test: Cell cycle arrest in human RPMI8226 cells assessed as accumulation at S phase at 5 uM after 24 hrs in presence of bortezomib by propidium iodide staining based flow cytometry (reference value: 19.53%); type: functional
# [7] = tested on: U-266; test: Cell cycle arrest in human U266 cells assessed as accumulation at sub-G1 phase at 5 uM after 24 hrs in presence of bortezomib by propidium iodide staining based flow cytometry (reference value: 10.76%); type: functional
# [8] = tested on: U-266; test: Cell cycle arrest in human U266 cells assessed as accumulation at G0/G1 phase at 5 uM after 24 hrs in presence of bortezomib by propidium iodide staining based flow cytometry (reference value: 40.29%); type: functional
# [9] = tested on: U-266; test: Cell cycle arrest in human U266 cells assessed as accumulation at G2/M phase at 5 uM after 24 hrs in presence of bortezomib by propidium iodide staining based flow cytometry (reference value: 35.13%); type: functional
# [10] = tested on: NCI-H929; test: Cell cycle arrest in human NCI-H929 cells assessed as accumulation at sub-G1 phase at 5 uM after 24 hrs in presence of bortezomib by propidium iodide staining based flow cytometry (reference value: 5.59%); type: functional
# [11] = tested on: NCI-H929; test: Cell cycle arrest in human NCI-H929 cells assessed as accumulation at G0/G1 phase at 5 uM after 24 hrs in presence of bortezomib by propidium iodide staining based flow cytometry (reference value: 49.39%); type: functional
# [12] = tested on: NCI-H929; test: Cell cycle arrest in human NCI-H929 cells assessed as accumulation at S phase at 5 uM after 24 hrs in presence of bortezomib by propidium iodide staining based flow cytometry (reference value: 13.5%); type: functional
# [13] = tested on: NCI-H929; test: Cell cycle arrest in human NCI-H929 cells assessed as accumulation at G2/M phase at 5 uM after 24 hrs in presence of bortezomib by propidium iodide staining based flow cytometry (reference value: 31.63%); type: functional
# [14] = tested on: RPMI-8226; test: Induction of apoptosis in human RPMI8226 cells at 5 uM after 24 hrs by Annexin V/propidium iodide staining based flow cytometry; type: functional, cell-based
# [15] = tested on: RPMI-8226; test: Induction of apoptosis in human RPMI8226 cells at 5 uM after 24 hrs in presence of bortezomib by Annexin V/propidium iodide staining based flow cytometry; type: functional, cell-based
# [16] = tested on: U-266; test: Induction of apoptosis in human U266 cells at 5 uM after 24 hrs in presence of bortezomib by Annexin V/propidium iodide staining based flow cytometry; type: functional, cell-based
# [17] = tested on: RPMI-8226; test: Antitumor activity against human RPMI8226 cells xenografted in nude mouse assessed as tumor growth inhibition at 30 mg/kg, iv or ip administered for 5 days followed by 2 days off for 35 days relative to control; type: functional; conditions: read-out: TGI
# Summary of the method: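 RPMI 8226 cells (1 × 10^7) implanted s.c. in eight-week-old male nude mice. At mean tumor volume 200 mm3, mice randomized into four groups (n = 8). Caliper measurement every 3–4 days, volume L×W²/2. %TGI computed from treated versus control volume changes relative to time 0.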
# [18] = tested on: Mus musculus; test: Toxicity in nude mouse xenografted with human RPMI8226 cells assessed as change in body weight at 30 mg/kg, iv or ip administered for 5 days followed by 2 days off for 35 days cotreated with bortezomib; type: organism-based; conditions: in vivo
# Summary of the method: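 Male 8-week nude mice implanted sc with 1×10^7 RPMI 8226 cells, randomized at ~200 mm3 (n = 8). […] Vehicle: 0.5% EtOH/0.5% Cremophor in 5% dextran.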
# [19] = Stability in Sprague-Dawley rat hepatocytes assessed as parent compound remaining at 10 uM after 60 mins by LC-MS/MS analysis; type: ADME, cell-based, Hepatocyte; conditions: read-out: Stability
# Summary of the method: (§1)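 Cryopreserved hepatocytes (Sprague-Dawley rat, beagle dog, human) incubated with compound at 10 µM, 37 °C, for up to 4 h. About 0.5×10^6 cells/well for rat and dog, 0.24×10^6 for human.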
# [20] = Stability in beagle dog hepatocytes assessed as parent compound remaining at 10 uM after 60 mins by LC-MS/MS analysis; type: ADME, cell-based, Canis lupus familiaris, Hepatocyte; conditions: read-out: Stability; summary of the method: as §1
# [21] = Stability in human hepatocytes assessed as parent compound remaining at 10 uM after 60 mins by LC-MS/MS analysis; type: ADME, cell-based, Hepatocyte; conditions: read-out: Stability; summary of the method: as §1
# [22] = Half life in beagle dog hepatocytes at 10 uM by LC-MS/MS analysis; type: ADME, cell-based, Canis lupus familiaris, Hepatocyte
# Summary of the method: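 Substrate depletion in cryopreserved hepatocytes (male SD rat, male beagle dog, human). Compound at 10 µM incubated at 37 °C for up to 4 h. Cell density approximately 0.5 × 10^6 hepatocytes/well for rat and dog, 0.24 × 10^6/well for human. Half-life and CLint derived from depletion; % remaining at 60 min also reported.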
# [23] = Intrinsic clearance in Sprague-Dawley rat hepatocytes at 10 uM by LC-MS/MS analysis; type: ADME, cell-based, Hepatocyte; conditions: read-out: CLH; summary of the method: as §1
# [24] = Intrinsic clearance in beagle dog hepatocytes at 10 uM by LC-MS/MS analysis; type: ADME, cell-based, Canis lupus familiaris, Hepatocyte; conditions: read-out: CLH; summary of the method: as §1
# [25] = Apparent permeability from apical to basolateral side in human Caco2 cells assessed as drug recovery at 10 uM after 2 hrs by LC-MS/MS analysis; type: ADME, cell-based; conditions: Caco-2, read-out: Drug recovery
# Summary of the method: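 Caco-2 cells seeded at 8.4 × 10^4 cells/cm2 on polycarbonate inserts for 21 days. For A→B, donor was apical (HBSS/MES pH 6.5, 10 µM compound) and receiver basolateral (HBSS/HEPES pH 7.4). For B→A, donor was basolateral (HBSS/HEPES pH 7.4, 10 µM) and receiver apical (HBSS/MES pH 6.5). Incubated at 37 °C for 2 h. Receiver sampled at 30, 60, 90 and 120 min, donor at 0 and 120 min.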
# [26] = tested on: Salmonella typhimurium; test: Mutagenicity in Salmonella typhimurium TA98 assessed as increase in number of revertant colonies at 3 to 3000 ug/plate in absence of S9 fraction by Ames test; type: toxicity; conditions: salmonella enterica subsp. enterica serovar typhimurium
# Summary of the method: (§2)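 Ames test, TA98 and TA100. Overnight broth cultures preincubated 20 min at 35-37 °C with compound (DMSO stock) plus Aroclor 1254-induced rat liver S9 mix or PBS, then plated in top agar with 0.05 mM histidine/biotin. Final 3-3000 µg/plate; revertants counted after 72 h at 37 °C. ≥3-fold over vehicle = mutagenic; ≤50% = cytotoxic.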
# [27] = tested on: Salmonella typhimurium; test: Mutagenicity in Salmonella typhimurium TA100 assessed as increase in number of revertant colonies at 3 to 3000 ug/plate in presence of S9 fraction by Ames test; type: toxicity; conditions: salmonella enterica subsp. enterica serovar typhimurium; summary of the method: as §2
structure (smiles),measurement,setting,value
O=C(NO)c1ccc(CNc2cccc3cccnc23)cc1,Activity,[1],17.82%
same,Activity,[2],52.88%
same,Activity,[3],23.3%
same,Activity,[4],35.59%
same,Activity,[5],31.28%
same,Activity,[6],2.46%
same,Activity,[7],45.29%
same,Activity,[8],25.75%
same,Activity,[9],21.52%
same,Activity,[10],74.13%
same,Activity,[11],15.77%
same,Activity,[12],8.6%
same,Activity,[13],1.73%
same,Activity,[14],Active
same,Activity,[15],Active
same,Activity,[16],Active
same,inhibition in vivo at 30 mg/kg,[17],60.4%
same,Activity,[18],Non-Toxic
same,"remaining at 1 h, 10 µM",[19],28.4%
same,"remaining at 1 h, 10 µM",[20],70.6%
same,"remaining at 1 h, 10 µM",[21],86.4%
same,half-life at 10 µM,[22],1.97 h
same,CLint scaled at 10 µM,[23],9.05 L/h/kg
same,CLint scaled at 10 µM,[24],2.38 L/h/kg
same,"recovery at 2 h, 10 µM",[25],72.2%
same,Activity,[26],Non-Toxic
same,Activity,[27],Non-Toxic
